Results on three molecules are retold here after ChEMBL document CHEMBL1149639, “Anti-tumor agents 255: novel glycyrrhetinic acid-dehydrozingerone conjugates as cytotoxic agents” (2007).

Activity calls are given as the source filed them. The calls are words filed in the database; no cut-off is given here.

One experiment concerns 1A9. In words: Cytotoxicity against human 1A9 cells. Type of experiment: functional. Particulars: read-out: ED50 (the source's name). The method in brief:
(§1)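 Sulforhodamine B assay after Rubinstein et al. Cells grown at 37 °C, humidified 5% CO2, in RPMI-1640 with 10% (v/v) FBS and 100 μg/mL kanamycin. Seeding density set per line to give final A562 of 1-2.5. Stocks in DMSO, final DMSO <1% (v/v). Two-day drug exposure, absorbance at 562 nm. ED50 (50% absorbance reduction vs untreated) interpolated from dose-response. Tests in duplicate.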
As for `COc1cccc2c1C(=O)c1c(O)c3c(c(O)c1C2=O)C[C@@](O)(C(=O)CO)C[C@@H]3O[C@H]1C[C@H](N)[C@H](O)[C@H](C)O1` [DOXORUBICIN], the EC50 was found to be 0.02 µM.

For `COc1ccc(/C=C/C(=O)c2ccccc2)cc1OC(=O)[C@@]1(C)CC[C@]2(C)CC[C@]3(C)C(=CC(=O)[C@@H]4[C@@]5(C)CC[C@H](O)C(C)(C)[C@@H]5CC[C@]43C)[C@@H]2C1`, the EC50 is over 14 µM.

`COc1cccc(/C=C/C(=O)c2ccccc2)c1OC(=O)[C@@]1(C)CC[C@]2(C)CC[C@]3(C)C(=CC(=O)[C@@H]4[C@@]5(C)CC[C@H](O)C(C)(C)[C@@H]5CC[C@]43C)[C@@H]2C1`: the EC50 was 13.3 µM.

A further experiment deals with HCT-8. Put plainly: Cytotoxicity against human HCT8 cells. Particulars: read-out: ED50 (the source's name). The experiment is classed as functional. An outline of the steps: as §1
Regarding `COc1cccc2c1C(=O)c1c(O)c3c(c(O)c1C2=O)C[C@@](O)(C(=O)CO)C[C@@H]3O[C@H]1C[C@H](N)[C@H](O)[C@H](C)O1` [DOXORUBICIN], the EC50 is 1.2 µM.

Turning to `COc1ccc(/C=C/C(=O)c2ccccc2)cc1OC(=O)[C@@]1(C)CC[C@]2(C)CC[C@]3(C)C(=CC(=O)[C@@H]4[C@@]5(C)CC[C@H](O)C(C)(C)[C@@H]5CC[C@]43C)[C@@H]2C1`, the EC50 was over 14 µM.

With `COc1cccc(/C=C/C(=O)c2ccccc2)c1OC(=O)[C@@]1(C)CC[C@]2(C)CC[C@]3(C)C(=CC(=O)[C@@H]4[C@@]5(C)CC[C@H](O)C(C)(C)[C@@H]5CC[C@]43C)[C@@H]2C1`, the EC50 was over 14 µM.

The next experiment relates to DU-145. Put plainly: Cytotoxicity against human DU145 cells. Particulars: read-out: ED50 (the source's name). Type of experiment: functional. An outline of the steps: as §1
Regarding `COc1cccc2c1C(=O)c1c(O)c3c(c(O)c1C2=O)C[C@@](O)(C(=O)CO)C[C@@H]3O[C@H]1C[C@H](N)[C@H](O)[C@H](C)O1` [DOXORUBICIN], the EC50 was determined as 0.15 µM.

As for `COc1ccc(/C=C/C(=O)c2ccccc2)cc1OC(=O)[C@@]1(C)CC[C@]2(C)CC[C@]3(C)C(=CC(=O)[C@@H]4[C@@]5(C)CC[C@H](O)C(C)(C)[C@@H]5CC[C@]43C)[C@@H]2C1`, the EC50 is over 14 µM.

As to `COc1cccc(/C=C/C(=O)c2ccccc2)c1OC(=O)[C@@]1(C)CC[C@]2(C)CC[C@]3(C)C(=CC(=O)[C@@H]4[C@@]5(C)CC[C@H](O)C(C)(C)[C@@H]5CC[C@]43C)[C@@H]2C1`, the EC50 is over 14 µM.

The next experiment concerns KB. In words: Cytotoxicity against human KB cells. The experiment is classed as functional.
Conditions: not given
The method in brief:
as §1
`COc1ccc(/C=C/C(=O)c2ccccc2)cc1OC(=O)[C@@]1(C)CC[C@]2(C)CC[C@]3(C)C(=CC(=O)[C@@H]4[C@@]5(C)CC[C@H](O)C(C)(C)[C@@H]5CC[C@]43C)[C@@H]2C1`: the outcome was inactive.

The experiment is the same for the next values; noted with them: read-out: ED50 (the source's name).
Consider `COc1cccc2c1C(=O)c1c(O)c3c(c(O)c1C2=O)C[C@@](O)(C(=O)CO)C[C@@H]3O[C@H]1C[C@H](N)[C@H](O)[C@H](C)O1` [DOXORUBICIN], for which the EC50 was determined as 0.1 µM.

For `COc1cccc(/C=C/C(=O)c2ccccc2)c1OC(=O)[C@@]1(C)CC[C@]2(C)CC[C@]3(C)C(=CC(=O)[C@@H]4[C@@]5(C)CC[C@H](O)C(C)(C)[C@@H]5CC[C@]43C)[C@@H]2C1`, the EC50 was determined as 9.9 µM.

Another experiment deals with A549. Put plainly: Cytotoxicity against human A549 cells. Type of experiment: functional.
Conditions: not given
An outline of the steps:
as §1
Take `COc1ccc(/C=C/C(=O)c2ccccc2)cc1OC(=O)[C@@]1(C)CC[C@]2(C)CC[C@]3(C)C(=CC(=O)[C@@H]4[C@@]5(C)CC[C@H](O)C(C)(C)[C@@H]5CC[C@]43C)[C@@H]2C1`: the outcome was inactive.

The experiment is the same for the next values; noted with them: read-out: ED50 (the source's name).
In the case of `COc1cccc2c1C(=O)c1c(O)c3c(c(O)c1C2=O)C[C@@](O)(C(=O)CO)C[C@@H]3O[C@H]1C[C@H](N)[C@H](O)[C@H](C)O1` [DOXORUBICIN], the EC50 was found to be 0.18 µM.

As to `COc1cccc(/C=C/C(=O)c2ccccc2)c1OC(=O)[C@@]1(C)CC[C@]2(C)CC[C@]3(C)C(=CC(=O)[C@@H]4[C@@]5(C)CC[C@H](O)C(C)(C)[C@@H]5CC[C@]43C)[C@@H]2C1`, the EC50 was over 14 µM.

The subject of a further experiment is LNCaP. Put plainly: Cytotoxicity against human LN-Cap cells. The experiment is classed as functional. Particulars: read-out: ED50 (the source's name). An outline of the steps: as §1
For `COc1cccc2c1C(=O)c1c(O)c3c(c(O)c1C2=O)C[C@@](O)(C(=O)CO)C[C@@H]3O[C@H]1C[C@H](N)[C@H](O)[C@H](C)O1` [DOXORUBICIN], the EC50 came to 0.04 µM.

Turning to `COc1ccc(/C=C/C(=O)c2ccccc2)cc1OC(=O)[C@@]1(C)CC[C@]2(C)CC[C@]3(C)C(=CC(=O)[C@@H]4[C@@]5(C)CC[C@H](O)C(C)(C)[C@@H]5CC[C@]43C)[C@@H]2C1`, the EC50 is 14.1 µM.

On to `COc1cccc(/C=C/C(=O)c2ccccc2)c1OC(=O)[C@@]1(C)CC[C@]2(C)CC[C@]3(C)C(=CC(=O)[C@@H]4[C@@]5(C)CC[C@H](O)C(C)(C)[C@@H]5CC[C@]43C)[C@@H]2C1`, for which the EC50 was 14.1 µM.

Test system in the next experiment: not listed separately
Put plainly: (§2) Cytotoxicity against human KB-VIN cells. The experiment is classed as functional. Particulars: KBVIN, read-out: ED50 (the source's name). The method in brief:
as §1
For the molecule `COc1cccc2c1C(=O)c1c(O)c3c(c(O)c1C2=O)C[C@@](O)(C(=O)CO)C[C@@H]3O[C@H]1C[C@H](N)[C@H](O)[C@H](C)O1` [DOXORUBICIN], the EC50 is 4.97 µM.

A further experiment deals with KB-VIN. The experiment is described as §2. The experiment is classed as functional.
Conditions: not given
The method in brief:
as §1
In the case of `COc1ccc(/C=C/C(=O)c2ccccc2)cc1OC(=O)[C@@]1(C)CC[C@]2(C)CC[C@]3(C)C(=CC(=O)[C@@H]4[C@@]5(C)CC[C@H](O)C(C)(C)[C@@H]5CC[C@]43C)[C@@H]2C1`, the result was inactive.

Consider `COc1cccc(/C=C/C(=O)c2ccccc2)c1OC(=O)[C@@]1(C)CC[C@]2(C)CC[C@]3(C)C(=CC(=O)[C@@H]4[C@@]5(C)CC[C@H](O)C(C)(C)[C@@H]5CC[C@]43C)[C@@H]2C1`, for which the outcome was inactive.

The test system of another experiment is ZR-75-1. In words: Cytotoxicity against human ZR751 cells. Type of experiment: functional.
Conditions: not given
An outline of the steps:
as §1
For `COc1ccc(/C=C/C(=O)c2ccccc2)cc1OC(=O)[C@@]1(C)CC[C@]2(C)CC[C@]3(C)C(=CC(=O)[C@@H]4[C@@]5(C)CC[C@H](O)C(C)(C)[C@@H]5CC[C@]43C)[C@@H]2C1`, the result was inactive.

The experiment is the same for the next values; noted with them: read-out: ED50 (the source's name).
`COc1cccc2c1C(=O)c1c(O)c3c(c(O)c1C2=O)C[C@@](O)(C(=O)CO)C[C@@H]3O[C@H]1C[C@H](N)[C@H](O)[C@H](C)O1` [DOXORUBICIN]: the EC50 is 0.04 µM.

Consider `COc1cccc(/C=C/C(=O)c2ccccc2)c1OC(=O)[C@@]1(C)CC[C@]2(C)CC[C@]3(C)C(=CC(=O)[C@@H]4[C@@]5(C)CC[C@H](O)C(C)(C)[C@@H]5CC[C@]43C)[C@@H]2C1`, for which the EC50 is over 14 µM.

Another experiment relates to PC-3. In words: Cytotoxicity against human PC3 cells. Particulars: read-out: ED50 (the source's name). Type of experiment: functional. The method in brief: as §1
Regarding `COc1cccc2c1C(=O)c1c(O)c3c(c(O)c1C2=O)C[C@@](O)(C(=O)CO)C[C@@H]3O[C@H]1C[C@H](N)[C@H](O)[C@H](C)O1` [DOXORUBICIN], the EC50 was 0.26 µM.

As for `COc1ccc(/C=C/C(=O)c2ccccc2)cc1OC(=O)[C@@]1(C)CC[C@]2(C)CC[C@]3(C)C(=CC(=O)[C@@H]4[C@@]5(C)CC[C@H](O)C(C)(C)[C@@H]5CC[C@]43C)[C@@H]2C1`, the EC50 was found to be 14.1 µM.

For `COc1cccc(/C=C/C(=O)c2ccccc2)c1OC(=O)[C@@]1(C)CC[C@]2(C)CC[C@]3(C)C(=CC(=O)[C@@H]4[C@@]5(C)CC[C@H](O)C(C)(C)[C@@H]5CC[C@]43C)[C@@H]2C1`, the EC50 was found to be 14.1 µM.
